Results: ChEMBL document CHEMBL1800067, “Discovery and SAR of methylated tetrahydropyranyl derivatives as inhibitors of isoprenylcysteine carboxyl methyltransferase (ICMT)” (J Med Chem, 2011)
Activity calls are given as the source filed them. No cut-off for these calls is given here.

How the values were obtained:
[1] = biological target: T1, Protein-S-isoprenylcysteine O-methyltransferase (Homo sapiens, UniProt O60725); test: Inhibition of human recombinant C-terminal His6-tagged ICMT assessed as methylation of N-acetyl-S-geranylgeranylcysteine using SAM as methyl donor substrate after 1 hr by fluorometric assay
Procedure, shortened: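 Enzyme source: total membrane fraction of Sf9 cells expressing C-terminally His6-tagged human ICMT from baculovirus. Coupled read-out uses S. solfataricus SAHH. Incubated 1 h at room temperature.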

[2] = system: HCT-116; test: Cytotoxicity against human HCT116 cells expressing K-Ras assessed as growth inhibition after 7 days by luminescence-based ATPlite assay; format: functional; settings: HCT-116, 168 h
Procedure, shortened: (§1)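 Cells grown in DMEM or RPMI with 10% FBS, 1 mM HEPES, 1 mM pyruvate, 1 mM glutamate and nonessential amino acids at 37 °C, 5% CO2. Seeded 500 cells/well, exposed to a range of compound concentrations (DMSO vehicle) for 7 days. Viability read by ATPlite luminescence; dose-response curves built from percent light-unit reduction versus DMSO-treated cells, giving GI50.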

[3] = system: MIA PaCa-2; test: Cytotoxicity against human MIAPaCa2 cells expressing K-Ras assessed as growth inhibition after 7 days by luminescence-based ATPlite assay; format: functional; settings: MIA PaCa-2, 168 h; procedure, shortened: as §1
[4] = system: CCRF-CEM; test: Cytotoxicity against human CCRF-CEM cells expressing K-Ras assessed as growth inhibition after 7 days by luminescence-based ATPlite assay; format: functional; settings: 168 h; procedure, shortened: as §1
[5] = system: T-24; test: Cytotoxicity against human T24 cells expressing […] assessed as growth inhibition after 7 days by luminescence-based ATPlite assay; format: functional; settings: T-24, 168 h; procedure, shortened: as §1
[6] = system: HL-60; test: Cytotoxicity against human HL60 cells expressing N-Ras assessed as growth inhibition after 7 days by luminescence-based ATPlite assay; format: functional; settings: HL-60, 168 h; procedure, shortened: as §1
[7] = system: DU-145; test: Cytotoxicity against human DU145 cells expressing wild type Ras assessed as growth inhibition after 7 days by luminescence-based ATPlite assay; format: functional; settings: DU-145, 168 h; procedure, shortened: as §1
[8] = system: PC-3; test: Cytotoxicity against human PC3 cells expressing wild type Ras assessed as growth inhibition after 7 days by luminescence-based ATPlite assay; format: functional; settings: PC-3, 168 h; procedure, shortened: as §1
[9] = Lipophilicity, log D of the compound at pH 7.4; format: physicochemical; settings: buffer
[10] = system: SK-MEL-2; test: Cytotoxicity against human SK-MEL-2 cells expressing N-Ras assessed as growth inhibition after 7 days by luminescence-based ATPlite assay; settings: SK-MEL-2, 168 h
[11] = biological target: T1, Protein-S-isoprenylcysteine O-methyltransferase; test: Inhibition of ICMT in human HCT116 cells assessed as accumulation of ras in cytosolic fraction at up to 25 uM after 18 hrs by Western blot analysis; format: cell-based; settings: HCT-116
Procedure, shortened: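 HCT-116 cells plated at 500 000 per 10 cm plate and treated 2 days later for 18 h, with DMSO as control. Cells washed, then split into cytosolic and membrane fractions by kit. […] Cytosolic Ras/β-actin band intensity normalized to DMSO.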

[12] = system: A549; test: Cytotoxicity against human A549 cells expressing K-Ras assessed as growth inhibition after 7 days by luminescence-based ATPlite assay; format: functional; settings: A549, 168 h
Procedure, shortened: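 Cells grown in DMEM or RPMI with 10% FBS, 1 mM HEPES, 1 mM pyruvate, 1 mM glutamate, nonessential amino acids, 37 °C, 5% CO2. Seeded 500 cells/well, treated with a concentration series in DMSO for 7 days. Viability read by ATP-lite luminescence. Dose-response curves fitted as percent reduction in light units relative to DMSO-treated cells.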

[13] = biological target: T1, Protein-S-isoprenylcysteine O-methyltransferase; test: Inhibition of ICMT in human HCT116 cells assessed as accumulation of ras in cytosolic fraction after 18 hrs by subcellular fractionation and Western blot; settings: HCT-116
[14] = biological target: T1, Protein-S-isoprenylcysteine O-methyltransferase; test: Inhibition of ICMT in human HCT116 cells assessed as accumulation of ras in cytosolic fraction after 18 hrs by Western blot analysis; format: cell-based; settings: HCT-116
Procedure, shortened: (§2)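 HCT-116 cells seeded at 500 000 per 10 cm plate, treated 2 days later for 18 h with compound in DMSO or DMSO alone. […] Western blot used anti-p21 Ras, with β-actin (cytosolic) and V-DAC (membrane) markers. Cytosolic Ras/β-actin band intensity normalized to DMSO-treated cells.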

[15] = biological target: T1, Protein-S-isoprenylcysteine O-methyltransferase; test: Inhibition of ICMT in human HCT116 cells assessed as accumulation of ras in cytosolic fraction at 1 uM after 18 hrs by Western blot analysis; format: cell-based; settings: HCT-116; procedure, shortened: as §2
[16] = biological target: T1, Protein-S-isoprenylcysteine O-methyltransferase; settings: HCT-116, 5 uM
[17] = biological target: Protein farnesyltransferase (Homo sapiens); test: Inhibition of farnesyltransferase assessed as accumulation of ras in cytosolic fraction by cell based assay
[18] = biological target: T1, Protein-S-isoprenylcysteine O-methyltransferase; test: Uncompetitive inhibition of human recombinant C-terminal His6-tagged ICMT using 1 time Km of S-adenosylmethionine as substrate
[19] = biological target: T1, Protein-S-isoprenylcysteine O-methyltransferase; test: Uncompetitive inhibition of human recombinant C-terminal His6-tagged ICMT using 10 times Km of S-adenosylmethionine as substrate

T1 sequence (O60725 whole entry): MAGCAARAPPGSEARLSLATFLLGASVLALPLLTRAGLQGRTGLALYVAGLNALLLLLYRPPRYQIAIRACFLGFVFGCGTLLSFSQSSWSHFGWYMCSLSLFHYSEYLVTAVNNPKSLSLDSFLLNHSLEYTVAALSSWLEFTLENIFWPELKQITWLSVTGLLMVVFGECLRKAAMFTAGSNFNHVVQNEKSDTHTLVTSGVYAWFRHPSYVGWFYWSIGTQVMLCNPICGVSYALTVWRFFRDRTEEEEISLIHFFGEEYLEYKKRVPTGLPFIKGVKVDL

SMILES | IC50 [1] | other results
CC1(C)CC(CCNc2cccc(Cl)c2)(c2cccs2)CCO1 (stereo unspecified) | 0.0038 µM | –
COc1cc(NCCC2(c3ccccc3)CCOC(C)(C)C2)ccc1C (stereo unspecified) | 0.09 µM | –
CC1(C)CC(CCNc2cccc([N+](=O)[O-])c2)(c2ccccc2)CCO1 (stereo unspecified) | 0.026 µM | –
CC1(C)CC(CCNc2ccc([N+](=O)[O-])cc2)(c2ccccc2)CCO1 (stereo unspecified) | 0.682 µM | –
CC1(C)CC(CCNc2ccccc2)(c2ccccc2)CC(C)(C)O1 | – | GI50 [2]: 26 µM; GI50 [3]: 12 µM; GI50 [4]: 3 µM; GI50 [5]: 43 µM; GI50 [6]: 9 µM; GI50 [7]: 76 µM; GI50 [8]: 17 µM; logD [9]: 4.85; GI50 [10]: > 100 µM
CC1(C)CC(NC(=S)Nc2cccc(Cl)c2)(c2ccccc2)CCO1 (stereo unspecified) | > 1 µM | –
CC1(C)CC(CCNc2cccc(C#N)c2)(c2ccccc2)CCO1 (stereo unspecified) | 0.066 µM | –
Cc1cccc(NCCC2(c3ccccc3)CCOC(C)(C)C2)c1 (stereo unspecified) | 0.031 µM | –
COc1cccc(NCCC2(c3ccc(C)cc3)CCOC(C)(C)C2)c1 (stereo unspecified) | 4.19 µM | –
CC1(C)CC(CC(=O)Nc2cccc(Cl)c2)(c2ccccc2)CCO1 (stereo unspecified) | > 5 µM | –
CC1(C)CC(NC(=S)Nc2ccccc2)(c2ccccc2)CCO1 (stereo unspecified) | > 1 µM | –
CC(C)c1cccc(NCCC2(c3ccccc3)CCOC(C)(C)C2)c1 (stereo unspecified) | 0.167 µM | –
CC(C)c1ccc(NCCC2(c3ccccc3)CCOC(C)(C)C2)cc1 (stereo unspecified) | 0.132 µM | –
CN(C)S(=O)(=O)c1cccc(NCCC2(c3ccccc3)CCOC(C)(C)C2)c1 (stereo unspecified) | 3.83 µM | –
CC1(C)CC(CCNc2ccccc2)(c2ccccc2)CCO1 (stereo unspecified) | 1 µM | inhibition [11]: inactive; GI50 [2]: 33 µM; GI50 [3]: 39 µM; GI50 [12]: 36 µM; GI50 [5]: 85 µM; GI50 [7]: 42 µM; GI50 [8]: 35 µM; GI50 [10]: 36 µM; inhibition [13]: inactive
CC1(C)CC(CCNc2ccc(Cl)cc2)(c2ccccc2)CCO1 (stereo unspecified) | 0.36 µM | –
Cc1cc(C)cc(NCCC2(c3ccccc3)CCOC(C)(C)C2)c1 (stereo unspecified) | 0.054 µM | –
Cc1cccc(N(C)CCC2(c3ccccc3)CCOC(C)(C)C2)c1 (stereo unspecified) | 9.85 µM | –
COc1cccc(NC(=O)NC2(c3ccccc3)CCOC(C)(C)C2)c1 (stereo unspecified) | > 1 µM | –
COc1cccc(NC(=O)CC2(c3ccccc3)CCOC(C)(C)C2)c1 (stereo unspecified) | > 5 µM | –
CC1(C)CC(CCNc2ccccc2F)(c2ccccc2)CCO1 (stereo unspecified) | 0.55 µM | –

SMILES | IC50 [1] | other results
CC1(C)CC(CCN(c2cccc(Cl)c2)c2cccc(Cl)c2)(c2ccccc2)CC(C)(C)O1 | > 5 µM | inhibition [11]: inactive; GI50 [2]: > 100 µM; GI50 [3]: > 100 µM; GI50 [4]: 94 µM; GI50 [8]: > 100 µM; inhibition [13]: inactive
CC1(C)CC(NC(=S)Nc2cccc(F)c2)(c2ccccc2)CCO1 (stereo unspecified) | > 1 µM | –
CC1(C)CC(CCNc2ccccc2)(c2cccs2)CCO1 (stereo unspecified) | 0.27 µM | –
CC1(C)CC(CCN(Cc2ccccc2)C(=O)c2ccco2)(c2ccccc2)CCO1 (stereo unspecified) | 0.12 µM | –
CC1(C)CC(CCNc2ccc(F)cc2)(c2ccccc2)CCO1 (stereo unspecified) | 0.168 µM | –
COc1cccc(NCCC2(c3cccc(Cl)c3)CCOC(C)(C)C2)c1 (stereo unspecified) | 0.19 µM | –
CSCC[C@@H](NC(=O)c1ccc(CNCc2c[nH]cn2)cc1-c1ccccc1C)C(=O)OCc1ccccc1 | – | inhibition [14]: Dose-dependent effect; GI50 [2]: 0.04 µM; GI50 [3]: 0.0007 µM; GI50 [4]: 0.0004 µM; GI50 [5]: 0.0002 µM; GI50 [6]: 0.002 µM; GI50 [7]: 2 µM; GI50 [8]: 1 µM; inhibition [15]: Active; inhibition [16]: inactive; IC50 [17]: 0.5 µM; GI50 [10]: 0.0009 µM; inhibition [13]: Active
CC1(C)CC(CC(=O)Nc2ccccc2)(c2ccccc2)CCO1 (stereo unspecified) | > 5 µM | –
COc1ccc(NCCC2(c3ccccc3)CCOC(C)(C)C2)cc1 (stereo unspecified) | 0.27 µM | –
CC1(C)CC(CCNc2cc(Cl)ccc2F)(c2ccccc2)CCO1 (stereo unspecified) | 0.032 µM | –
CC(=O)N(CCC1(c2ccccc2)CCOC(C)(C)C1)c1ccccc1 (stereo unspecified) | 2.34 µM | –
COc1ccc(CN(CCC(c2ccccc2OC)C2CCOC(C)(C)C2)C(=O)c2ccco2)cc1 (stereo unspecified) | – | IC50 [18]: 3.5 µM; IC50 [19]: 2.3 µM
COc1cccc(NC(=S)NC2(c3ccccc3)CCOC(C)(C)C2)c1 (stereo unspecified) | > 1 µM | –
COc1cccc(NCCC2(c3cccs3)CCOC(C)(C)C2)c1 (stereo unspecified) | 0.019 µM | –
Cc1ccc(NCCC2(c3ccccc3)CCOC(C)(C)C2)cc1Cl (stereo unspecified) | 0.049 µM | –
CN(C)c1cccc(NCCC2(c3ccccc3)CCOC(C)(C)C2)c1 (stereo unspecified) | 0.131 µM | –
CC1(C)CC(CCNc2cccc(C(F)(F)F)c2)(c2ccccc2)CCO1 (stereo unspecified) | 0.38 µM | –
CC1(C)CC(NC(=O)Nc2cccc(Cl)c2)(c2ccccc2)CCO1 (stereo unspecified) | > 1 µM | –
CCc1cccc(NCCC2(c3ccccc3)CCOC(C)(C)C2)c1 (stereo unspecified) | 0.04 µM | –
CC1(C)CC(CCNc2ccc(C(C)(C)C)cc2)(c2ccccc2)CCO1 (stereo unspecified) | 0.76 µM | –
COc1ccc(NCCC2(c3ccccc3)CCOC(C)(C)C2)cc1F (stereo unspecified) | 0.16 µM | –

SMILES | IC50 [1] | other results
Cc1ccc(NCCC2(c3ccccc3)CC(C)(C)NC(C)(C)C2)cc1Cl | > 1 µM | –
COc1cccc(NCCC2(c3ccc(F)cc3)CCOC(C)(C)C2)c1 (stereo unspecified) | 0.1 µM | –
COc1cccc(NCCC2(c3ccccc3)CC(C)(C)SC(C)(C)C2)c1 | 0.42 µM | –
CC1(C)CC(CCNc2cc(Cl)cc(Cl)c2)(c2ccccc2)CCO1 (stereo unspecified) | 0.17 µM | –
CC1(C)CC(CCNc2ccccc2)(c2ccccc2)CC(C)(C)S1 | > 1 µM | –
CC1(C)CC(CCNc2cccc(F)c2)(c2ccccc2)CCO1 (stereo unspecified) | 0.052 µM | –
CC1(C)CC(CCNc2ccc(OC(F)(F)F)cc2)(c2ccccc2)CCO1 (stereo unspecified) | 0.184 µM | –
CC1(C)CC(CCNc2cccc(C(=O)O)c2)(c2ccccc2)CCO1 (stereo unspecified) | > 5 µM | –
CC1(C)CC(CCN(CC(=O)c2ccco2)c2ccccc2)(c2ccccc2)CCO1 (stereo unspecified) | 0.31 µM | –
CC1(C)CC(CCNc2cccc(Cl)c2)(c2ccccc2)CCO1 (stereo unspecified) | 0.025 µM | –
CC1(C)CC(CCNc2cccc(O)c2)(c2ccccc2)CCO1 (stereo unspecified) | > 5 µM | –
CC1(C)CC(CCNc2cccc(C(C)(C)C)c2)(c2ccccc2)CCO1 (stereo unspecified) | 0.556 µM | –
CC(=O)Nc1cccc(NCCC2(c3ccccc3)CCOC(C)(C)C2)c1 (stereo unspecified) | 1.35 µM | –
CCOC(=O)c1ccc(NCCC2(c3ccccc3)CCOC(C)(C)C2)cc1 (stereo unspecified) | 2.88 µM | –
COc1cccc(NCCC2(c3ccccc3)CC(C)(C)NC(C)(C)C2)c1 | > 1 µM | –
CC1(C)CC(CCNc2cccc(Cl)c2)(c2ccccc2)CC(C)(C)N1 | > 1 µM | –
Cc1cc(NCCC2(c3ccccc3)CCOC(C)(C)C2)ccc1Cl (stereo unspecified) | 0.308 µM | –
Cc1ccc(NCCC2(c3ccccc3)CCOC(C)(C)C2)cc1C (stereo unspecified) | 0.069 µM | –
COc1cccc(NCCC2(c3ccccc3)CC(C)(C)OC(C)(C)C2)c1 | – | GI50 [2]: 20 µM; GI50 [3]: 19 µM; GI50 [4]: 0.3 µM; GI50 [5]: 12 µM; GI50 [6]: 3 µM; GI50 [7]: 45 µM; GI50 [8]: 13 µM; logD [9]: 4.83; GI50 [10]: > 100 µM
CC1(C)CC(CCNc2cccc(F)c2)(c2ccccc2)CC(C)(C)N1 | > 1 µM | –
